ChEMBL document CHEMBL1129626, “Cyclic HIV protease inhibitors: synthesis, conformational analysis, P2/P2' structure-activity relationship, and molecular recognition of cyclic ureas” (J Med Chem, 1996)

Columns and labels:
[1] = system: Human immunodeficiency virus 1; test: Inhibition of viral infection in HIV-1 (RF)-infected MT-2 cells with an oligonucleotide-based sandwich hybridization assay.; assay type: functional, MT2
Summary of the method: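 Uninfected MT-2 cells were preincubated for 30 min with serial dilutions of compound, then infected with HIV-1 RF and cultured for 3 days at 37 °C, 5% CO2. Lysates were assayed for viral RNA by microtiter oligonucleotide sandwich hybridization.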

[2] = biological target: Human immunodeficiency virus type 1 protease (Human immunodeficiency virus 1, UniProt Q72874); test: Inhibitory activity against HIV-1 protease
Summary of the method: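 HIV-1 protease Ki from cleavage of a fluorescent peptide substrate, products resolved by HPLC. Inhibitor was tested at four concentrations spanning 0.1–10 000 nM, the range chosen per inhibitor.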

[3] = Human immunodeficiency virus 1, MT2

O=C1N(Cc2ccc(CO)cc2)[C@H](Cc2ccccc2)[C@H](O)[C@@H](O)[C@@H](Cc2ccccc2)N1Cc1ccc(CO)cc1
IC90 [1]: 51000 nM
Ki [2]: 1650 nM

CCCCN1C(=O)N(CCCC)[C@H](Cc2ccccc2)[C@H](O)[C@@H](O)[C@H]1Cc1ccccc1
IC90 [1, 3]: 680 nM
Ki [2]: 1.4 nM

CC(C)CCN1C(=O)N(CCC(C)C)[C@H](Cc2ccccc2)[C@H](O)[C@@H](O)[C@H]1Cc1ccccc1
IC90 [1, 3]: 3200 nM
Ki [2]: 12 nM

O=C1N(CC2CCC2)[C@H](Cc2ccccc2)[C@H](O)[C@@H](O)[C@@H](Cc2ccccc2)N1CC1CCC1
IC90 [1, 3]: 1000 nM
Ki [2]: 1.3 nM

COc1ccccc1CN1C(=O)N(Cc2ccccc2OC)[C@H](Cc2ccccc2)[C@H](O)[C@@H](O)[C@H]1Cc1ccccc1
IC90 [1, 3]: 22900 nM
Ki [2]: 1870 nM

C#CCN1C(=O)N(CC#C)[C@H](Cc2ccccc2)[C@H](O)[C@@H](O)[C@H]1Cc1ccccc1
IC90 [1, 3]: 42000 nM
Ki [2]: 22 nM

C=C(C)CN1C(=O)N(CC(=C)C)[C@H](Cc2ccccc2)[C@H](O)[C@@H](O)[C@H]1Cc1ccccc1
IC90 [1, 3]: 7600 nM
Ki [2]: 7.3 nM

COc1cccc(CN2C(=O)N(Cc3cccc(OC)c3)[C@H](Cc3ccccc3)[C@H](O)[C@@H](O)[C@H]2Cc2ccccc2)c1
IC90 [1, 3]: 1300 nM
Ki [2]: 1.6 nM

CCCN1C(=O)N(Cc2ccc3ccccc3c2)[C@H](Cc2ccccc2)[C@H](O)[C@@H](O)[C@H]1Cc1ccccc1
IC90 [1, 3]: 3300 nM
Ki [2]: 1.1 nM

C=COCCN1C(=O)N(CCOC=C)[C@H](Cc2ccccc2)[C@H](O)[C@@H](O)[C@H]1Cc1ccccc1
IC90 [1, 3]: > 107000 nM
Ki [2]: 60 nM

C=CCN1C(=O)N(Cc2ccc3ccccc3c2)[C@H](Cc2ccccc2)[C@H](O)[C@@H](O)[C@H]1Cc1ccccc1
IC90 [1, 3]: 990 nM
Ki [2]: 1.4 nM

CCCCCCN1C(=O)N(CCCCCC)[C@H](Cc2ccccc2)[C@H](O)[C@@H](O)[C@H]1Cc1ccccc1
IC90 [1, 3]: > 102000 nM
Ki [2]: 4.6 nM

O=C1N(Cc2cccnc2)[C@H](Cc2ccccc2)[C@H](O)[C@@H](O)[C@@H](Cc2ccccc2)N1Cc1ccc2ccccc2c1
IC90 [1, 3]: 720 nM
Ki [2]: 5.2 nM

COCCOCCN1C(=O)N(CCOCCOC)[C@H](Cc2ccccc2)[C@H](O)[C@@H](O)[C@H]1Cc1ccccc1
IC90 [1, 3]: > 94000 nM
Ki [2]: 7700 nM

O=C1N(Cc2cccc(C(F)(F)F)c2)[C@H](Cc2ccccc2)[C@H](O)[C@@H](O)[C@@H](Cc2ccccc2)N1Cc1cccc(C(F)(F)F)c1
IC90 [1, 3]: 7800 nM

CC(C)CCCN1C(=O)N(CCCC(C)C)[C@H](Cc2ccccc2)[C@H](O)[C@@H](O)[C@H]1Cc1ccccc1
IC90 [1, 3]: 8100 nM
Ki [2]: 7 nM

O=C1N(Cc2cccc(Br)c2)[C@H](Cc2ccccc2)[C@H](O)[C@@H](O)[C@@H](Cc2ccccc2)N1Cc1cccc(Br)c1
IC90 [1, 3]: 1200 nM
Ki [2]: 1.4 nM

O=C1N(Cc2ccncc2)[C@H](Cc2ccccc2)[C@H](O)[C@@H](O)[C@@H](Cc2ccccc2)N1Cc1ccncc1
IC90 [1, 3]: 98000 nM
Ki [2]: 90 nM

O=C1N(Cc2ccncc2)[C@H](Cc2ccccc2)[C@H](O)[C@@H](O)[C@@H](Cc2ccccc2)N1Cc1ccc2ccccc2c1
IC90 [1, 3]: 2700 nM
Ki [2]: 6.9 nM

O=C1N(Cc2ccc(F)cc2)[C@H](Cc2ccccc2)[C@H](O)[C@@H](O)[C@@H](Cc2ccccc2)N1Cc1ccc2ccccc2c1
IC90 [1, 3]: 1100 nM
Ki [2]: 3.6 nM

O=C1N(Cc2ccccn2)[C@H](Cc2ccccc2)[C@H](O)[C@@H](O)[C@@H](Cc2ccccc2)N1Cc1ccccn1
IC90 [1, 3]: 49000 nM
Ki [2]: 145 nM

O=C1N(Cc2cccnc2)[C@H](Cc2ccccc2)[C@H](O)[C@@H](O)[C@@H](Cc2ccccc2)N1Cc1cccnc1
IC90 [1, 3]: 8800 nM
Ki [2]: 9.7 nM

CC(C)CCCCN1C(=O)N(CCCCC(C)C)[C@H](Cc2ccccc2)[C@H](O)[C@@H](O)[C@H]1Cc1ccccc1
IC90 [1, 3]: > 95000 nM
Ki [2]: 30 nM

O=C1N(Cc2ccc(C(F)(F)F)cc2)[C@H](Cc2ccccc2)[C@H](O)[C@@H](O)[C@@H](Cc2ccccc2)N1Cc1ccc(C(F)(F)F)cc1
IC90 [1, 3]: 7200 nM

CCCN1C(=O)N(CCC)[C@H](Cc2ccccc2)[C@H](O)[C@@H](O)[C@H]1Cc1ccccc1
IC90 [1, 3]: 54000 nM
Ki [2]: 8 nM

O=C1N(CC2CCCCC2)[C@H](Cc2ccccc2)[C@H](O)[C@@H](O)[C@@H](Cc2ccccc2)N1CC1CCCCC1
IC90 [1, 3]: > 96000 nM
Ki [2]: 37 nM

CN1C(=O)N(C)[C@H](Cc2ccccc2)[C@H](O)[C@@H](O)[C@H]1Cc1ccccc1
IC90 [1, 3]: > 141000 nM
Ki [2]: 5700 nM

CCN1C(=O)N(CC)[C@H](Cc2ccccc2)[C@H](O)[C@@H](O)[C@H]1Cc1ccccc1
IC90 [1, 3]: > 132000 nM
Ki [2]: 100 nM

O=C1N(CCN2CCOCC2)[C@H](Cc2ccccc2)[C@H](O)[C@@H](O)[C@@H](Cc2ccccc2)N1CCN1CCOCC1
IC90 [1, 3]: > 91000 nM

O=C1N(Cc2cccc([N+](=O)[O-])c2)[C@H](Cc2ccccc2)[C@H](O)[C@@H](O)[C@@H](Cc2ccccc2)N1Cc1cccc([N+](=O)[O-])c1
IC90 [1, 3]: 970 nM
Ki [2]: 2.8 nM

O=C1N(Cc2cccc(F)c2)[C@H](Cc2ccccc2)[C@H](O)[C@@H](O)[C@@H](Cc2ccccc2)N1Cc1cccc(F)c1
IC90 [1, 3]: 710 nM
Ki [2]: 3 nM

O=C1N(Cc2ccccc2Cl)[C@H](Cc2ccccc2)[C@H](O)[C@@H](O)[C@@H](Cc2ccccc2)N1Cc1ccccc1Cl
IC90 [1, 3]: 11300 nM
Ki [2]: 240 nM

CC(C)CCCCCN1C(=O)N(CCCCCC(C)C)[C@H](Cc2ccccc2)[C@H](O)[C@@H](O)[C@H]1Cc1ccccc1
IC90 [1, 3]: > 18000 nM
Ki [2]: 110 nM

CCCCCN1C(=O)N(CCCCC)[C@H](Cc2ccccc2)[C@H](O)[C@@H](O)[C@H]1Cc1ccccc1
IC90 [1, 3]: 1500 nM
Ki [2]: 1.6 nM

Cc1ccc(CN2C(=O)N(Cc3ccc(C)cc3)[C@H](Cc3ccccc3)[C@H](O)[C@@H](O)[C@H]2Cc2ccccc2)cc1
IC90 [1, 3]: 4300 nM
Ki [2]: 5.7 nM

COCCN1C(=O)N(CCOC)[C@H](Cc2ccccc2)[C@H](O)[C@@H](O)[C@H]1Cc1ccccc1
IC90 [1, 3]: > 114000 nM
Ki [2]: 800 nM

CCCCCCCN1C(=O)N(CCCCCCC)[C@H](Cc2ccccc2)[C@H](O)[C@@H](O)[C@H]1Cc1ccccc1
IC90 [1, 3]: > 96000 nM
Ki [2]: 260 nM

CCC(C)CCN1C(=O)N(CCC(C)CC)[C@H](Cc2ccccc2)[C@H](O)[C@@H](O)[C@H]1Cc1ccccc1 (stereo partly drawn)
Ki [2]: 36 nM

Cc1cccc(CN2C(=O)N(Cc3cccc(C)c3)[C@H](Cc3ccccc3)[C@H](O)[C@@H](O)[C@H]2Cc2ccccc2)c1
IC90 [1, 3]: 2400 nM
Ki [2]: 7 nM

O=C1N(Cc2cccc(I)c2)[C@H](Cc2ccccc2)[C@H](O)[C@@H](O)[C@@H](Cc2ccccc2)N1Cc1cccc(I)c1
IC90 [1, 3]: 3000 nM
Ki [2]: 0.42 nM

CCCCN1C(=O)N(Cc2ccc3ccccc3c2)[C@H](Cc2ccccc2)[C@H](O)[C@@H](O)[C@H]1Cc1ccccc1
IC90 [1, 3]: 750 nM
Ki [2]: 0.6 nM

CC(C)CN1C(=O)N(CC(C)C)[C@H](Cc2ccccc2)[C@H](O)[C@@H](O)[C@H]1Cc1ccccc1
IC90 [1, 3]: > 100000 nM
Ki [2]: 49 nM

O=C1N(Cc2ccc3ccccc3c2)[C@H](Cc2ccccc2)[C@H](O)[C@@H](O)[C@@H](Cc2ccccc2)N1CC1CC1
IC90 [1, 3]: 1300 nM
Ki [2]: 1.5 nM

O=C1N(Cc2ccccc2F)[C@H](Cc2ccccc2)[C@H](O)[C@@H](O)[C@@H](Cc2ccccc2)N1Cc1ccccc1F
IC90 [1, 3]: 5500 nM
Ki [2]: 34 nM

O=C1N(Cc2ccc(CO)cc2)[C@H](Cc2ccccc2)[C@H](O)[C@@H](O)[C@@H](Cc2ccccc2)N1Cc1ccc2ccccc2c1
IC90 [1, 3]: 210 nM
Ki [2]: 0.93 nM

O=C1N(Cc2ccccc2)[C@H](Cc2ccccc2)[C@H](O)[C@@H](O)[C@@H](Cc2ccccc2)N1Cc1ccc2ccccc2c1
IC90 [1, 3]: 7500 nM
Ki [2]: 2.3 nM

Nc1cccc(CN2C(=O)N(Cc3ccc4ccccc4c3)[C@H](Cc3ccccc3)[C@H](O)[C@@H](O)[C@H]2Cc2ccccc2)c1
IC90 [1, 3]: 84 nM
Ki [2]: 1 nM

CCOCCN1C(=O)N(CCOCC)[C@H](Cc2ccccc2)[C@H](O)[C@@H](O)[C@H]1Cc1ccccc1
IC90 [1, 3]: > 106000 nM
Ki [2]: 1100 nM

O=C1N(Cc2ccc(Br)cc2)[C@H](Cc2ccccc2)[C@H](O)[C@@H](O)[C@@H](Cc2ccccc2)N1Cc1ccc(Br)cc1
IC90 [1, 3]: 8100 nM
Ki [2]: 27 nM

O=C1N(Cc2ccc(Cl)cc2)[C@H](Cc2ccccc2)[C@H](O)[C@@H](O)[C@@H](Cc2ccccc2)N1Cc1ccc(Cl)cc1
IC90 [1, 3]: 4500 nM
Ki [2]: 5.2 nM

COc1ccc(CN2C(=O)N(Cc3ccc(OC)cc3)[C@H](Cc3ccccc3)[C@H](O)[C@@H](O)[C@H]2Cc2ccccc2)cc1
IC90 [1, 3]: 7600 nM
Ki [2]: 157 nM
